Reference: ChEMBL document CHEMBL2407059, “Discovery and characterization of carbamothioylacrylamides as EP2 selective antagonists” (ACS Med Chem Lett, 2013)
pIC50: −log10 of the molar value. Converted amounts (≈) assume the structure as drawn. The source made the active and inactive calls. No cut-off for these calls is given here.

Experiments:
[1] = Metabolic stability in mouse liver microsomes assessed as compound remaining at 1 to 10 uM after 60 mins; type: ADME, Microsome; settings: read-out: Stability
[2] = Metabolic stability in human liver microsomes assessed as compound remaining at 1 to 10 uM after 60 mins; type: ADME, Microsome; settings: read-out: Stability
C6 = test: Cytotoxicity against rat C6 cells after 48 hrs; type: cell-based; settings: c6, 48 h
Summary of the method: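 C6G cells are incubated with compound for 48 h, then cell viability is measured and CC50 derived.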

[3] = biological target: Prostaglandin E2 receptor EP4 subtype (Homo sapiens) (UniProt P35408); test: Antagonist activity at human EP4 receptor overexpressed in rat C6 cells assessed as inhibition of PGE2-induced cAMP accumulation incubated for 10 mins prior to PGE2 addition measured after 40 mins by TR-FRET assay; type: functional, cell-based
[4] = biological target: T1, Prostaglandin D2 receptor (Homo sapiens) (UniProt Q13258); test: Antagonist activity at human DP1 receptor overexpressed in rat C6 cells assessed as inhibition of BW245C-induced cAMP accumulation incubated for 10 mins prior to BW245C addition measured after 40 mins by TR-FRET assay; type: functional, cell-based
T1 sequence (whole entry): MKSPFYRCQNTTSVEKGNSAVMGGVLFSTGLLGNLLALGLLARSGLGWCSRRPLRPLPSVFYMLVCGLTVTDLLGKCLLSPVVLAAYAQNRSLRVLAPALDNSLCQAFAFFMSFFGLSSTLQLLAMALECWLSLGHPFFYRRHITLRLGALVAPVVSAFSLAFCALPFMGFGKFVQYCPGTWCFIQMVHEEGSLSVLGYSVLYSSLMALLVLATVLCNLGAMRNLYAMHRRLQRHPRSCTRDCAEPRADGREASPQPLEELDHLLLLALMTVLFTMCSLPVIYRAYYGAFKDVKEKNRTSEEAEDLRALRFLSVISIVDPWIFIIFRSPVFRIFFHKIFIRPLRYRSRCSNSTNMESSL

[5] = biological target: Prostacyclin receptor (Homo sapiens) (UniProt P43119); test: Antagonist activity at human IP receptor overexpressed in rat C6 cells assessed as inhibition of iloprost-induced cAMP accumulation incubated for 10 mins prior to iloprost addition measured after 40 mins by TR-FRET assay; type: functional, cell-based
[6] = biological target: T2, Prostaglandin E2 receptor EP2 subtype (Homo sapiens, UniProt P43116); test: Competitive antagonist activity at human EP2 receptor overexpressed in rat C6 cells by Schild plot analysis; type: cell-based
[7] = biological target: Prostaglandin E2 receptor EP2 subtype (Mus musculus) (UniProt Q62053); test: Inhibition of EP2 receptor-mediated mouse P388D1 macrophage activation assessed as inhibition of butaprost-induced TNF-alpha mRNA expression at 10 uM incubated for 1 hr prior to butaprost-challenge measured after 2 hrs by qRT-PCR analysis
Summary of the method: (§1)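 P388D1 mouse macrophages pretreated 1 h with 10 μM antagonist or vehicle, then stimulated 2 h with EP2-selective agonist butaprost (10 μM). Inflammatory mediator mRNA quantified by qRT-PCR; n = 3–4, mean ± SEM, one-way ANOVA with post hoc Bonferroni test.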

[8] = biological target: Prostaglandin E2 receptor EP2 subtype (Mus musculus) (UniProt Q62053); test: Inhibition of EP2 receptor-mediated mouse P388D1 macrophage activation assessed as inhibition of butaprost-induced IL-23 mRNA expression at 10 uM incubated for 1 hr prior to butaprost-challenge measured after 2 hrs by qRT-PCR analysis; summary of the method: as §1
[9] = biological target: Prostaglandin E2 receptor EP2 subtype (Mus musculus) (UniProt Q62053); test: Inhibition of EP2 receptor-mediated mouse P388D1 macrophage activation assessed as inhibition of butaprost-induced IL-17 mRNA expression at 10 uM incubated for 1 hr prior to butaprost-challenge measured after 2 hrs by qRT-PCR analysis; summary of the method: as §1
[10] = biological target: Prostaglandin E2 receptor EP2 subtype (Mus musculus) (UniProt Q62053); test: Inhibition of EP2 receptor-mediated mouse P388D1 macrophage activation assessed as inhibition of butaprost-induced IL-12 mRNA expression at 10 uM incubated for 1 hr prior to butaprost-challenge measured after 2 hrs by qRT-PCR analysis
Summary of the method: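 P388D1 macrophage line pretreated 1 h with test agent at 10 μM or vehicle, then stimulated with the EP2-selective agonist butaprost (10 μM) for 2 h. Inflammatory mediator mRNA quantified by qRT-PCR. n = 3–4, mean ± SEM, one-way ANOVA with post hoc Bonferroni test.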

[11] = biological target: Prostaglandin E2 receptor EP2 subtype (Mus musculus) (UniProt Q62053); test: Inhibition of EP2 receptor-mediated mouse P388D1 macrophage activation assessed as inhibition of butaprost-induced IL-6 mRNA expression at 10 uM incubated for 1 hr prior to butaprost-challenge measured after 2 hrs by qRT-PCR analysis; summary of the method: as §1
[12] = biological target: Prostaglandin E2 receptor EP2 subtype (Mus musculus) (UniProt Q62053); test: Inhibition of EP2 receptor-mediated mouse P388D1 macrophage activation assessed as inhibition of butaprost-induced IL-1beta mRNA expression at 10 uM incubated for 1 hr prior to butaprost-challenge measured after 2 hrs by qRT-PCR analysis; summary of the method: as §1
[13] = biological target: Prostaglandin E2 receptor EP2 subtype (Mus musculus) (UniProt Q62053); test: Inhibition of EP2 receptor-mediated mouse P388D1 macrophage activation assessed as inhibition of butaprost-induced COX-2 mRNA expression at 10 uM incubated for 1 hr prior to butaprost-challenge measured after 2 hrs by qRT-PCR analysis; summary of the method: as §1
Brain [14] = test: Drug uptake in C57BL/6 mouse brain at 10 mg/kg, ip after 1 hr; type: ADME, organism-based; design: dose 10 mg/kg, route intraperitoneal; settings: in vivo
Summary of the method: (§2)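 Female C57BL/6 mice dosed 10 mg/kg by oral gavage or 5 mg/kg i.p. (10 mg/kg i.p. also examined for brain) in vehicle of 10% DMSO, 70% PEG400, 20% sterile water. Brain tissue collected at 1 and 2 h post-dose; brain-to-plasma ratio reported.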

Nucleic Acid = test: Ratio of drug level in brain to plasma in C57BL/6 mouse at 10 mg/kg, ip; type: ADME, organism-based; design: dose 10 mg/kg, route intraperitoneal
Summary of the method: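 Female C57BL/6 mice dosed 10 mg/kg i.p. Plasma prepared from blood, and brain tissue collected at 1 h. Brain-to-plasma concentration ratio calculated from the two levels.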

Brain [15] = test: Drug uptake in C57BL/6 mouse brain at 5 mg/kg, ip after 1 to 2 hrs; type: ADME, organism-based; design: dose 5 mg/kg, route intraperitoneal; settings: in vivo; summary of the method: as §2
[16] = Plasma concentration in C57BL/6 mouse at 5 mg/kg, ip after 30 mins; type: ADME, organism-based; design: dose 5 mg/kg, route intraperitoneal
Summary of the method: (§3)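 Female C57BL/6 mice dosed 10 mg/kg by oral gavage or 5 mg/kg i.p. in 10% DMSO/70% PEG400/20% sterile water. Blood drawn at five time points from 0.5 to 8 h and processed to plasma. Compound concentration in plasma measured; n = 3 mice per time point, mean ± SEM.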

Brain [17] = test: Drug uptake in C57BL/6 mouse brain at 10 mg/kg, po after 1 to 2 hrs; type: ADME, organism-based; design: dose 10 mg/kg, route oral; settings: in vivo; summary of the method: as §2
[18] = Plasma concentration in C57BL/6 mouse at 10 mg/kg, po after 30 mins; type: ADME, organism-based; design: dose 10 mg/kg, route oral; summary of the method: as §3
[19] = Aqueous solubility of the compound in PBS buffer at pH 7.0 by nephelometry; type: physicochemical
[20] = Inhibition of Staphylococcus aureus NadD
[21] = biological target: Beta-2 adrenergic receptor (Homo sapiens) (UniProt P07550); test: Inhibition of beta2-adrenergic receptor (unknown origin) overexpressed in rat C6G cells up to 40 uM by TR-FRET assay; type: cell-based
[22] = biological target: Prostaglandin E2 receptor EP4 subtype (Homo sapiens) (UniProt P35408); test: Inhibition of human EP4 receptor overexpressed in rat C6G cells up to 40 uM by TR-FRET assay; type: cell-based
[23] = biological target: T2, Prostaglandin E2 receptor EP2 subtype; test: Antagonist activity at human EP2 receptor overexpressed in rat C6 cells assessed as inhibition of PGE2-induced cAMP accumulation incubated for 10 mins prior to PGE2 addition measured after 40 mins by TR-FRET assay; type: functional, cell-based

Chain of Prostaglandin E2 receptor EP4 subtype (Homo sapiens) (P35408 whole entry): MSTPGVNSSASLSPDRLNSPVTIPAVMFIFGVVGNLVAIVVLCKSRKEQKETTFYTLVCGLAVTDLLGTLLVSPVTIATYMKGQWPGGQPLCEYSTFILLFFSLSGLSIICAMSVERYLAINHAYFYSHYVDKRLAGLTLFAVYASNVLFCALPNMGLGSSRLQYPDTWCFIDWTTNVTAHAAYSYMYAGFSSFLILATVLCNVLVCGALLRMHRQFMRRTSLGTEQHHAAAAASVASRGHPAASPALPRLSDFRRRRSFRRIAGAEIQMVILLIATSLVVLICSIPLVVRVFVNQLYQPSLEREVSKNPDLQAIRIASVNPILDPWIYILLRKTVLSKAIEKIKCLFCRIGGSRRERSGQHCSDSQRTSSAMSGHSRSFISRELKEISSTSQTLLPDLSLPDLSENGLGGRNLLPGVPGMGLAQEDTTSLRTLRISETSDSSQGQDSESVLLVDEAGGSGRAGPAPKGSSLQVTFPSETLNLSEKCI
T2 sequence (P43116 whole entry): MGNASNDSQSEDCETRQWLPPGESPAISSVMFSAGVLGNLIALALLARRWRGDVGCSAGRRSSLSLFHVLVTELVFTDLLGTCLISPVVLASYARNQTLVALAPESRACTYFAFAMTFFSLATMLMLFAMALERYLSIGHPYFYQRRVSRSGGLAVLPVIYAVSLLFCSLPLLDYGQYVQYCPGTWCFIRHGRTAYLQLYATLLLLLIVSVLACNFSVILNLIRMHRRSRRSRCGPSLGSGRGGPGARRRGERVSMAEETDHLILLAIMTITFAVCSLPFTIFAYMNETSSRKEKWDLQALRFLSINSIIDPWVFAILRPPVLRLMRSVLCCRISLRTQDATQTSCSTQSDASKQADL
Chain of Prostaglandin E2 receptor EP2 subtype (Mus musculus) (Q62053 whole entry): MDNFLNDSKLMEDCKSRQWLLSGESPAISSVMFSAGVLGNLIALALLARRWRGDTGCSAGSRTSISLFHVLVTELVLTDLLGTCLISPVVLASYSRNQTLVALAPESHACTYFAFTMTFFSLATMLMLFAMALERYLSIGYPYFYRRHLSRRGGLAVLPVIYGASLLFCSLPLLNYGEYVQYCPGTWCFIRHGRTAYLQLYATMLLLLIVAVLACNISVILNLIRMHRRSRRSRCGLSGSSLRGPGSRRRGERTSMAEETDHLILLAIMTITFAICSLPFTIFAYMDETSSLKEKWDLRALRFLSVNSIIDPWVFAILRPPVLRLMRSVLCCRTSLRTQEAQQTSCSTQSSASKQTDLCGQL
Chain of Prostacyclin receptor (Homo sapiens) (P43119 whole entry): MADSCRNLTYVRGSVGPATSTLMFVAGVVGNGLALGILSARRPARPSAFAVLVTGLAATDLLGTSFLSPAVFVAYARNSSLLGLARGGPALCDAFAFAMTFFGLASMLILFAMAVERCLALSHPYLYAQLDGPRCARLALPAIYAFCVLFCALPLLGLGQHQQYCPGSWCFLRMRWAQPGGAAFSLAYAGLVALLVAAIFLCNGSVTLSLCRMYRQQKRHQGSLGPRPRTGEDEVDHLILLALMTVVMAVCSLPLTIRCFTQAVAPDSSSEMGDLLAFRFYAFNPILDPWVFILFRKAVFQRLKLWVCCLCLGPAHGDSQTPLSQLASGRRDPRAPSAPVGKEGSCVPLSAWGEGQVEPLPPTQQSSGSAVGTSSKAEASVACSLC
Chain of Beta-2 adrenergic receptor (Homo sapiens) (P07550 whole entry, looked up): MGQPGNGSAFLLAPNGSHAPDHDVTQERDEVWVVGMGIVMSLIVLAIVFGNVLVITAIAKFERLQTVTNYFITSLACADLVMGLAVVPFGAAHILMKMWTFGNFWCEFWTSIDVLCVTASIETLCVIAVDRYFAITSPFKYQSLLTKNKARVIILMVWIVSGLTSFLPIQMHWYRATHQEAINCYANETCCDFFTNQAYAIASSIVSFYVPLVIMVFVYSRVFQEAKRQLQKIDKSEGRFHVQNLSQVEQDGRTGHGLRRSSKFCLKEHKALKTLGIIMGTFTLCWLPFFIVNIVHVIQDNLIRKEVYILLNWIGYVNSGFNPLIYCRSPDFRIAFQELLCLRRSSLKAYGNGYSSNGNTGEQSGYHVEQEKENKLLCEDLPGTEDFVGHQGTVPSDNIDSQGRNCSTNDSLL

COc1cc(NS(=O)(=O)c2ccc(NC(=S)NC(=O)/C=C/c3ccc(F)cc3)cc2)ncn1
remaining at 1 h, up to 10 µM [1]: 40% | remaining at 1 h, up to 10 µM [2]: 40% | CC50 (C6): 378 µM | Kb [3]: 18.2 µM | KB [4]: inactive

CCc1nnc(NS(=O)(=O)c2ccc(NC(=S)NC(=O)/C=C/c3ccc(OC)cc3)cc2)s1
CC50 (C6): 365 µM | Kb [3]: 13 µM | Kb [5]: 0.36 µM | Kb [4]: 46.6 µM | Kb [6]: 0.0345 µM

CCc1nnc(NS(=O)(=O)c2ccc(NC(=S)NC(=O)c3ccc(OC)cc3)cc2)s1
CC50 (C6): 186 µM | Kb [5]: 1.73 µM | Kb [4]: 16.1 µM

CCc1nnc(NS(=O)(=O)c2ccc(NC(=S)NC(=O)/C=C/c3ccc(F)cc3)cc2)s1
inhibition [7]: Active | inhibition [8]: Active | inhibition [9]: Active | inhibition [10]: Active | inhibition [11]: Active | inhibition [12]: Active | inhibition [13]: Active | Drug uptake (Brain [14]): Active | BPR (Nucleic Acid): 0.02 | Drug uptake (Brain [15]): Not Active | concentration at 0.5 h [16]: 30 µM | Drug uptake (Brain [17]): Not Active | concentration at 0.5 h [18]: 12 µM | remaining at 1 h, up to 10 µM [1]: 40% | remaining at 1 h, up to 10 µM [2]: 40% | solubility kinetic [19]: 71 µg/mL (≈ 144 µM) | CC50 (C6): 326 µM | pIC50 [20]: 5.35 | inhibition [21]: inactive | inhibition [22]: inactive | pIC50 [23]: 5.80 | inhibition [23]: Dose-dependent effect

COc1cc(NS(=O)(=O)c2ccc(NC(=S)NC(=O)c3cccs3)cc2)nc(OC)n1
CC50 (C6): 258 µM | Kb [5]: 5.9 µM | Kb [4]: 25.2 µM

COc1ccc(NS(=O)(=O)c2ccc(NC(=S)NC(=O)/C=C/c3ccc(C)cc3)cc2)nn1
CC50 (C6): 150 µM | Kb [3]: 20.5 µM | Kb [5]: 0.36 µM | KB [4]: inactive | Kb [6]: 0.0133 µM

CCc1nnc(NS(=O)(=O)c2ccc(NC(=S)NC(=O)/C=C/c3ccccc3)cc2)s1
CC50 (C6): 370 µM | Kb [4]: 9.8 µM

CCc1nnc(NS(=O)(=O)c2ccc(NC(=S)NC(=O)/C=C/c3cccs3)cc2)s1
CC50 (C6): 330 µM | Kb [5]: 2.26 µM

COc1cc(NS(=O)(=O)c2ccc(NC(=S)NC(=O)c3sc4cc(F)ccc4c3Cl)cc2)nc(OC)n1
CC50 (C6): 96 µM | Kb [3]: 0.7 µM | Kb [5]: 21 µM | Kb [4]: 8.7 µM | Kb [6]: 0.108 µM
